The values that follow come from ChEMBL document CHEMBL4266052, “Evaluation of Inhibitory Activities of UK-2A, an Antimycin-Type Antibiotic, and Its Synthetic Analogues against the Production of Anti-inflammatory Cytokine IL-4” (J Nat Prod, 2018).

Structures are written as SMILES. pIC50: −log10 of the molar value. Activity calls are given as the source filed them. No cut-off for these calls is given here.

Series [1] concerns RBL-2H3. Put plainly: Cytotoxicity against rat RBL2H3 cells assessed as inhibition of cell proliferation at >40 nM after 24 hrs by CCK8 assay. Type of series: cell-based. As to conditions: rbl-2h3, 24 h. The gist of the method: (§1)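 RBL-2H3 cells seeded 10^5/well, 12 h at 37 °C, 5% CO2, then exposed to drug in DMEM for 24 h at 37 °C; medium replaced with serum-containing medium, CCK-8 (WST-8) added, absorbance at 450 nm after 1 h. Relative viability vs control, n = 4, Student's t-test p < 0.05.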
On the technique in general: Tetrazolium dyes change colour on reduction, which living cells bring about.

For series [2], the system named is RBL-2H3. Put plainly: Anti-inflammatory activity in DNP-IgE-stimulated rat RBL2H3 cells assessed as reduction of IL4 secretion at >20 nM pretreated for 10 mins followed by DNP-HSA stimulation measured after 1 hr by ELISA. In kind it is functional, cell-based. The gist of the method: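 RBL-2H3 cells, 2.5 × 10^4/well, cultured overnight, then sensitised 2 h with 50 ng/mL anti-DNP IgE in DMEM/10% FBS at 37 °C, 5% CO2. After washing, drug added in DMF (0.05% final). After 10 min, challenged with DNP-HSA (50 ng/mL final) for 1 h. Supernatant rat IL-4 measured by ELISA on Luminex multiplex system. Mean ± SEM, n = 3.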
For orientation: An ELISA detects its analyte on a solid surface through an enzyme-linked reagent.

Series [3] deals with RBL-2H3. Put plainly: Cytotoxicity against rat RBL2H3 cells assessed as inhibition of cell proliferation up to 4000 nM after 24 hrs by CCK8 assay. Type of series: cell-based. The following applies: rbl-2h3, 24 h. In short, it runs like this:
as §1

The test system of series [4] is RBL-2H3. Put plainly: Anti-inflammatory activity in DNP-IgE-stimulated rat RBL2H3 cells assessed as reduction of IL4 secretion pretreated for 10 mins followed by DNP-HSA stimulation measured after 1 hr by ELISA.
Series [5] relates to RBL-2H3. Put plainly: Cytotoxicity against rat RBL2H3 cells assessed as inhibition of cell proliferation at >5 nM after 24 hrs by CCK8 assay. In kind it is cell-based. As to conditions: rbl-2h3, 24 h.
The subject of series [6] is RBL-2H3. Put plainly: Anti-inflammatory activity in DNP-IgE-stimulated rat RBL2H3 cells assessed as reduction of IL4 secretion at >2000 nM pretreated for 10 mins followed by DNP-HSA stimulation measured after 1 hr by ELISA. Type of series: functional, cell-based. The gist of the method:
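RBL-2H3 cells (2.5 × 10^4/well, cultured overnight in DMEM + 10% FBS, penicillin/streptomycin, 37 °C, 5% CO2) sensitized 2 h with 50 ng/mL anti-DNP IgE, washed, then drug in DMF (0.05% final) added 10 min before DNP-HSA (50 ng/mL final); IL-4 in supernatant after 1 h by rat IL-4 ELISA/Luminex. IC50 from dose–response curves.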

Take `CC(C)C(=O)O[C@H]1[C@H](C)OC(=O)[C@@H](NC(=O)c2cccc(NC=O)c2O)[C@@H](C)OC(=O)[C@@H]1Cc1ccccc1` [SPLENOCIN B]: in the series on RBL-2H3 [1], the Activity result was “Toxic”. Further, the outcome with RBL-2H3 [2] was Active.
Regarding `COc1ccnc(C(=O)N[C@H]2COC(=O)[C@H](Cc3ccccc3)[C@@H](OC(=O)CC(C)C)[C@H](C)OC2=O)c1O`, the Activity entry in the series with RBL-2H3 [3] was “Non-Toxic”. In addition, in the series with RBL-2H3 [4], the pIC50 – broadly, the negative decadic logarithm of the IC50, by convention in mol/L – was 5.36.
For `CCCC[C@H]1C(=O)OC[C@H](NC(=O)c2nccc(OC)c2O)C(=O)O[C@@H](C)[C@@H]1OC(=O)C(C)C`, the Activity result in the series on RBL-2H3 [3] is reported as “Non-Toxic”.
On to `CCCCC[C@H]1C(=O)O[C@H](C)[C@H](NC(=O)c2cccc(NC=O)c2O)C(=O)O[C@@H](C)[C@@H]1OC(=O)CC(C)C`, for which, in the series with RBL-2H3 [2], the result was Active. Moreover, the Activity entry in the series on RBL-2H3 [5] was “Toxic”.
Regarding `CCCCCC[C@H]1C(=O)O[C@H](C)[C@H](NC(=O)c2cccc(NC=O)c2O)C(=O)O[C@@H](C)[C@@H]1OC(=O)CC(C)C` [ANTIMYCIN A], in the series with RBL-2H3 [2], the outcome was Active. For the same compound, in the series on RBL-2H3 [5], the Activity result is on record as “Toxic”.
The like results for `CCC[C@H]1C(=O)O[C@H](C)[C@H](NC(=O)c2cccc(NC=O)c2O)C(=O)O[C@@H](C)[C@@H]1OC(=O)CC(C)C` were, in that order, “Active” and “Toxic”.
Turning to `CC(C)C(=O)O[C@H]1[C@H](C)OC(=O)[C@@H](NC(=O)c2cccc(NC=O)c2O)COC(=O)[C@@H]1Cc1ccccc1`, the Activity result in the series on RBL-2H3 [3] is “Non-Toxic”. Also, the pIC50 with RBL-2H3 [4] was 7.38.
On to `COc1ccnc(C(=O)N[C@H]2COC(=O)[C@H](Cc3ccccc3)[C@@H](OC(=O)C(C)C)[C@H](C)OC2=O)c1O`, for which, in the series on RBL-2H3 [3], the Activity entry is “Non-Toxic”. Further, the pIC50 in the series on RBL-2H3 [4] is 5.86. In the series with RBL-2H3 [6], the result was Active.
Consider `CCCC[C@H]1C(=O)O[C@H](C)[C@H](NC(=O)c2cccc(NC=O)c2O)C(=O)O[C@@H](C)[C@@H]1OC(=O)CC(C)C` [ANTIMYCIN A3], for which the outcome in the series on RBL-2H3 [2] was Active. In addition, the Activity entry with RBL-2H3 [5] is listed as “Toxic”.
